Most compounds without a hit are left out; they make up all but 1.6% or so of the library.
LEDGF integ inh: blockers of LEDGF/p75-dependent integrase strand transfer – biochemical, TR-FRET, high throughput, primary screen; HIV-1 integrase (with human LEDGF/p75); TR-FRET IN-LEDGF/p75 DNA integration, Eu/Cy5; inhibition, % at 3.7 µM; 0.64% of 370,000 active;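 active = inhibition above the screen-wide mean plus 3 SD, cut at about 13% in these data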;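 also: signal is the Cy5 over europium emission ratio at 671 and 618 nm; 0% = plate median of compound wells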
TDP2 absorb: human TDP2 enzyme inhibitors, primary screen, biochemical, epi absorbance, recombinant enzyme; inhibition, % at 12.8 µM; Tyrosyl-DNA phosphodiesterase 2 (Homo sapiens), O95551; T5PNP hydrolysis, p-nitrophenol absorbance 415 nm; 0.34% of 370,000 active;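 active = inhibition above the mean of all tested compounds plus 3 SD, set per campaign, cut at about 25% in these data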;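 also: 0% = DMSO with enzyme and 100% = buffer with substrate but no TDP2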
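Incubation: 2 h at 37 °C; Test system: recombinant human TDP2; Quantity: enzyme 120 nM; Read-out basis: percent inhibition; Medium: 50 mM Tris-HCl pH 7.5 with Mg2+, KCl, DTT, BSA; Repeats: single replicate; Compound: 12.8 µM single point, 1% DMSO; Signal: epi absorbance; Reagent: 5 mM T5PNP chromogenic substrate; Benchmarks: no-enzyme high, DMSO-plus-enzyme low.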
MBD2 DNA inh: inhibitors of MBD2 binding to methylated DNA, primary screen, biochemical, TR-FRET, DNA-binding domain, human. MBD2 binding to methylated oligonucleotide. inhibition, % at 4.4 µM. 0.31% of 370,000 active. AID 686964, 2013; in the data active = inhibition above about 13%
UHRF1 MBD2 ctr: UHRF1 methylated DNA binding inhibitors, primary screen, counter-screen for MBD2 inhibitor project, biochemical, TR-FRET, human UHRF1, single concentration; 0.75% of 370,000 active; UHRF1 binding to methylated oligo; inhibition, % at 4.4 µM; E3 ubiquitin-protein ligase UHRF1 (Homo sapiens), Q96T88; AID 687016, 2013; in the data active = inhibition above about 21%;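 also: UHRF1 SRA domain binding a hemimethylated CpG hairpin DNA probe; 0% = median of test compound wells and 100% = reference inhibitor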
Target sequence (Q96T88 whole entry, looked up, the tested form may be a part): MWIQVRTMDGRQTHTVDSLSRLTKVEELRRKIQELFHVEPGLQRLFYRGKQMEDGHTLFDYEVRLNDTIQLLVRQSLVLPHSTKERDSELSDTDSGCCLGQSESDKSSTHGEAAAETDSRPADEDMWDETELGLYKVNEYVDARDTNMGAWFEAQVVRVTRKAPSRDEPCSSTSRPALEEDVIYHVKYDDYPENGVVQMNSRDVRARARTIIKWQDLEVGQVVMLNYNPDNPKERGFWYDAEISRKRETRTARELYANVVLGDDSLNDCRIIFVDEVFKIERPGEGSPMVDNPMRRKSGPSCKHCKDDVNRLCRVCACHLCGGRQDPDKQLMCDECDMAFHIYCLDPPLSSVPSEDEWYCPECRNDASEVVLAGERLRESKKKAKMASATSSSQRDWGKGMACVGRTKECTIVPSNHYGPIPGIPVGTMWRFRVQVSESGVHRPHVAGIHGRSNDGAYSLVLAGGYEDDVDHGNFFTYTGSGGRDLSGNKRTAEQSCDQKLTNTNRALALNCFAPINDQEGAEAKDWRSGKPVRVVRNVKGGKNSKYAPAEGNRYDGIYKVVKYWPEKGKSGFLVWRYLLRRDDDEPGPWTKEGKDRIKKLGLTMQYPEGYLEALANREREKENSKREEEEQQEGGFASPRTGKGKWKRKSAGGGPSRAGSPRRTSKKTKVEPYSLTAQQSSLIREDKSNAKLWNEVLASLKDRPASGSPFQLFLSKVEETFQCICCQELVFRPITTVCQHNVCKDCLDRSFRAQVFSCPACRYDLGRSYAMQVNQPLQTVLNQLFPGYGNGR
TDP2 confirm: human TDP2 enzyme inhibitors, retest, confirmation, biochemical, epi absorbance, recombinant enzyme; shares compounds with TDP2 absorb; inhibition, % at 12.8 µM; absorbance read-out; AID 743263, 2014; 22% of 1,100 active; in the data active = inhibition above about 25%;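 also: 0% = vehicle with enzyme and 100% = no enzyme buffer only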
The depositor's hits bear a star; . = no result shown.

SMILES	LEDGF integ inh	TDP2 absorb	MBD2 DNA inh	UHRF1 MBD2 ctr	TDP2 confirm
COc1ccc(C)cc1NC(=O)C(NCC(O)c1ccccc1)c1ccccc1 (stereo not drawn)	-0.2	26.0*	1.0	-1.9	8.7
COc1ccc(CNCC#Cc2ccc(C(F)(F)F)cc2)c(OC)c1	1.9	4.1	-7.6	0.0	.
COC(=O)CCC(=O)OC1(C)C(=O)C=C2C=C(C3CC3)N(CC3CC3)C=C2C1=O (stereo not drawn)	8.5	28.0*	-4.2	3.3	11.5
Nc1nc2c(s1)CCc1ccccc1-2	-2.6	30.2*	-1.3	-0.2	-2.4
COC(=O)[C@]12C[C@H](CC(=O)NCc3ccc(C)o3)C(=O)N(Cc3ccc4c(c3)OCO4)C1=C[C@H](C(C)C)O[C@@H]2C1CC1	-0.5	1.7	4.3	1.8	.
COC(=O)[C@H](C(C)C)N(Cc1cn(Cc2ccccc2)nn1)S(=O)(=O)c1ccc(F)cc1Br	0.9	-4.7	7.2	15.7	.
CCNc1nc(NCC)nc(N/N=C/c2ccccc2)n1	2.1	-7.5	0.1	0.6	.
O=c1[nH]c2ccccc2c2nc3ccccn3c12	1.2	-1.2	-0.9	-2.5	.
COc1cc(C2Nc3ccccc3C(=O)N2c2ccccc2)ccc1O (stereo not drawn)	6.1	28.6*	10.0	19.3	5.3
COC(=O)CCCC1=CC2=C(c3ccccc3)C(=O)C(C)(OC(=O)C3CCCC3)C(=O)C2=CN1C1CCCC1 (stereo not drawn)	2.2	20.0	4.3	0.6	.
CC(OC(=O)c1ccccc1C(=O)N(C)c1ccccc1)C(=O)Nc1ccc(C(N)=O)cc1 (stereo not drawn)	1.5	-13.7	3.5	2.2	.
C#CCOc1ccc(/C=C2/C(=O)N(c3cccc(C(=O)O)c3)N=C2C)cc1OC	-0.8	71.4*	-2.9	7.3	18.1
COCCN1C=C2C(=O)C(C)(OC(=O)C3CCCC3)C(=O)C(c3ccccc3)=C2C=C1CCCC(=O)OC (stereo not drawn)	0.1	30.2*	1.8	-1.4	22.1
COCN(C#N)c1nc(N(C)C)nc(N(C)C)n1	1.7	28.6*	-0.1	44.5*	3.7
O=C1N[C@@H](c2ccccc2)COC(=O)[C@@H](Cc2ccc(F)cc2)C/C=C\C[C@@H]1CC(=O)N(CCO)Cc1ccccc1	2.1	-6.8	-1.7	-2.0	.
CC(=O)NC1C(=O)N(CCN2CCOCC2)c2ccc(F)cc21 (stereo not drawn)	9.2	31.7*	-4.3	0.2	30.5*
NS(=O)(=O)c1ccc(NC(=O)COC(=O)c2ccc([N+](=O)[O-])s2)cc1	6.9	27.5*	-8.4	1.8	36.0*
O=C(OCCN1CCCC12CCC(c1ccccc1)CC2)c1ccccc1 (stereo not drawn)	2.8	0.8	-0.9	-0.6	.
C=CCN1C(=O)[C@@H](CC(=O)N2CCSCC2)[C@]2(C(=O)OC)CCCCC=C12	-1.4	-3.6	-2.4	4.3	.
CC(C)c1ccc(NC(=S)NN2CCOCC2)cc1	2.8	-4.0	7.4	2.6	.
Cc1nc2ccc(C(=O)OCc3nnc(-c4ccccc4)o3)cc2nc1C	0.0	24.6*	-6.5	-1.9	9.1
CCOC(=O)[C@]12CCCCC/C=C\1N(CCc1ccc(Cl)cc1)C(=O)[C@H]2CC(=O)NCc1ccccc1	3.0	-5.0	-7.1	0.3	.
COC(=O)[C@]12C[C@H](CC(=O)NCCC(C)C)C(=O)N(Cc3ccco3)C1=C[C@H](COCc1ccccc1)O[C@@H]2C	3.4	5.3	1.0	-0.4	.
COc1ccc(NC(=O)CCCN2C(=O)/C(=C\c3ccco3)SC2=S)cc1	2.4	0.2	-0.7	-3.9	.
CSc1ccc(/C=C2\C(=N)N3N=C(CC(=O)N4CCOCC4)SC3=NC2=O)cc1	2.7	9.0	-3.9	-0.2	.
SMILES	LEDGF integ inh	TDP2 absorb	MBD2 DNA inh	UHRF1 MBD2 ctr	TDP2 confirm
CCN(CC(=O)Nc1ccc2c(c1)OCCO2)CC(=O)Nc1ccc(C)c([N+](=O)[O-])c1	0.1	14.6	4.0	0.3	.
CC(C)(C)C(=O)[C@@H]1[C@@H]2C(=O)N(c3ccc4c(c3)OCCO4)C(=O)[C@@H]2C2c3ccccc3C=CN21 (stereo partly drawn)	7.6	27.1*	0.2	-4.4	8.6
COc1ccc(OCCCC(=O)OC(C)C(=O)Nc2ccc(NC(C)=O)cc2)cc1 (stereo not drawn)	1.4	4.2	1.6	-2.2	.
O=C(COc1ccccc1F)Nc1ccc2[nH]c(=O)[nH]c2c1	0.6	28.0*	-7.1	-0.4	5.7
c1ccc(OCCN2CCOCC2)cc1	-2.1	31.3*	-0.2	3.9	7.2
CC1CCN(S(=O)(=O)N2CCCC(C(=O)NCc3ccccc3Cl)C2)CC1 (stereo not drawn)	-0.2	-3.6	3.1	2.8	.
CCN1CCN(C(C)C(=O)NC2CCCCC2)CC1 (stereo not drawn)	7.4	26.9*	-0.3	1.0	8.3
COc1ccc2nc(SCC(=O)NCc3ccccc3)[nH]c2c1	0.4	59.6*	4.0	8.3	-2.0
COc1cccc(NC2=C(NCCO)C(=O)c3ccccc3C2=O)c1	6.6	54.7*	-17.9	-12.5	11.7
COC(=O)CCC(=O)OC1(C)C(=O)C=C2C=C(C3CC3)N(Cc3ccccc3)C=C2C1=O (stereo not drawn)	1.8	25.5*	-6.3	-1.9	7.2
CC(=O)N(C)c1ccc(NC(=O)Cc2cccs2)cc1	1.2	25.1*	-7.7	-0.8	3.5
CCOC1=C2CN(S(=O)(=O)c3ccc(C)cc3)[C@H](c3ccccc3)C[C@@H]2N(S(=O)(=O)c2ccccc2)[C@H](c2ccccc2)C1	-2.8	0.2	-0.1	-0.3	.
O=C1Nc2ccccc2CCc2ccccc21	0.2	10.9	1.1	2.1	.
Cc1ccc(CN2CCC[C@]3(N[C@H](c4ccccc4)[C@@H]4C(=O)N(Cc5ccccc5)C(=O)[C@@H]43)C2=O)cc1	-0.3	3.0	1.1	-1.1	.
Cc1cccc(-c2cccc3c4c([nH]c23)[C@@H]2C[C@H](N(C)C(=O)c3ccco3)[C@H]([C@H](C)O)C(=O)N2CC4)c1	-1.7	-0.6	-6.2	-2.8	.
Cc1ccc(OCCNC(=O)c2ccc(NC(=O)CC3SC(N4CCCC4)=NC3=O)cc2)cc1 (stereo not drawn)	-4.5	40.2*	0.1	-0.5	-1.4
Cc1[nH]n(-c2ccccc2)c(=O)c1/C=N/c1nn[nH]n1	3.5	26.8*	-1.8	-7.6	8.7
Cc1cc(O)c(C=Nc2ccc(N3CCOCC3)cc2)c(C)c1Cl	13.3	36.6*	0.5	0.2	4.1
O=C(NCc1ccccc1)C(=O)NCC1COc2ccccc2O1 (stereo not drawn)	-2.0	-2.6	5.2	0.0	.
CS(=O)(=O)c1cccc(C(=O)Nc2cccc(-c3nc4ccccc4[nH]3)c2)c1	2.0	25.4*	2.9	20.8*	7.0
COc1cc(/C=C2/SC(=S)N(CC(=O)O)C2=O)ccc1OC(=O)c1cccs1	1.7	5.0	-3.3	-1.6	.
